Experimental data taken from ChEMBL document CHEMBL2203202, “Angucyclines from an insect-derived actinobacterium Amycolatopsis sp. HCa1 and their cytotoxic activity” (Bioorg Med Chem Lett, 2012).
Counter-ions that a name gives are not always drawn. Activity calls are given as the source filed them. The rule behind the calls is not given here.

Key:
Type in all cases: functional, cell-based
HepG2 [1] = assay: Cytotoxicity against human HepG2 cells up to 100 uM after 48 hrs by MTT assay
Procedure, shortened: (§1)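 Cell lines obtained from a provincial disease-control centre. Compounds (HPLC-DAD purity over 95%) dissolved in DMSO and tested against the cells. Viability read by MTT colorimetric assay and expressed as IC50. Doxorubicin HCl served as positive control and compound-free medium as negative control. Each test was run three times.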

BGC-823 [2] = assay: Cytotoxicity against human BGC823 cells up to 100 uM after 48 hrs by MTT assay; procedure, shortened: as §1
[3] = Cytotoxicity against human GHOST-R5X4 cells after 48 hrs by MTT assay; settings: GHOST-R5X4, 48 h; procedure, shortened: as §1
A-375 [4] = assay: Cytotoxicity against human A375 cells up to 100 uM after 48 hrs by MTT assay; procedure, shortened: as §1
KB [5] = assay: Cytotoxicity against human KB cells up to 100 uM after 48 hrs by MTT assay; procedure, shortened: as §1
KB [6] = assay: Cytotoxicity against human KB cells after 48 hrs by MTT assay; procedure, shortened: as §1
HepG2 [7] = assay: Cytotoxicity against human HepG2 cells after 48 hrs by MTT assay; settings: HepG2, 48 h; procedure, shortened: as §1
A-375 [8] = assay: Cytotoxicity against human A375 cells after 48 hrs by MTT assay; settings: A-375, 48 h; procedure, shortened: as §1
BGC-823 [9] = assay: Cytotoxicity against human BGC823 cells after 48 hrs by MTT assay; settings: BGC-823, 48 h; procedure, shortened: as §1
GHOST-R5X4 = assay: Cytotoxicity against human GHOST-R5X4 cells up to 100 uM after 48 hrs by MTT assay; procedure, shortened: as §1

Row | Compound | Activity (HepG2 [1]) | Activity (BGC-823 [2]) | IC50 [3] | Activity (A-375 [4]) | Activity (KB [5]) | IC50 (KB [6]) | IC50 (HepG2 [7]) | IC50 (A-375 [8]) | IC50 (BGC-823 [9]) | Activity (GHOST-R5X4)
1 | COc1cccc2c1C(=O)c1ccc3cc(C)cc(O)c3c1C2=O | inactive | inactive | 89 µM | inactive | inactive |  |  |  |  | 
2 | C[C@@]1(O)Cc2ccc3c(c2C(=O)[C@@H]1O)C(=O)c1cccc(O)c1C3=O | inactive | inactive | 37.6 µM | inactive | inactive |  |  |  |  | 
3 | COC(=O)C(O)C(C)(O)Cc1ccc2c(c1O)C(=O)c1cccc(O)c1C2=O (centres undefined) |  |  |  | inactive | inactive |  |  |  |  | 
4 | Cc1cc(O[C@@H]2O[C@@H](C)[C@H](O)[C@@H](O)[C@H]2O)c2c3c(c(O)cc2c1)C(=O)c1c(O)cccc1C3=O |  |  |  | inactive | inactive |  |  |  |  | 
5 | COc1cccc2c1C(=O)c1c(O)c3c(c(O)c1C2=O)C[C@@](O)(C(=O)CO)C[C@@H]3O[C@H]1C[C@H](N)[C@H](O)[C@H](C)O1 [DOXORUBICIN HYDROCHLORIDE] |  |  | 5.73 µM |  |  | 0.01 µM | 1.11 µM | 0.73 µM | 0.01 µM | 
6 | C[C@H]1O[C@H](O[C@]23C(=O)[C@@H](O)[C@](C)(O)C[C@@]2(O)C=CC2=C3C(=O)c3cccc(O)c3C2=O)CC[C@H]1O [SAKYOMICIN A] |  |  |  | inactive | inactive |  | 34.9 µM |  | 15.1 µM | inactive
7 | C[C@H]1O[C@H](O[C@]23C(=O)C[C@](C)(O)C[C@@]2(O)C=CC2=C3C(=O)c3cccc(O)c3C2=O)CC[C@H]1O [SAKYOMICIN C] |  |  | 14 µM |  | inactive |  | 17.4 µM | 17.5 µM | 11 µM | 
8 | C[C@]1(O)CC(=O)c2c(ccc3c2C(=O)c2cccc(O)c2C3=O)C1 [TETRANGOMYCIN] | inactive |  | 17.7 µM | inactive |  | 23.7 µM |  |  | 36.1 µM | 
